The text below walks through data of paper PMC10249106 (ACS Omega, 2023).

Test [1] concerns MCF-7 cells. The test is described as follows: MTT cytotoxicity assay, MCF-7. It counts as cell-based. As to conditions: Homo sapiens, MCF7, 24 h, read-out: IC50 MCF-7. The essentials: (§1)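 Cells (ATCC via VACSERA) grown in RPMI-1640 with 10% FBS, penicillin 100 units/mL and streptomycin 100 μg/mL, 37 °C, 5% CO2. Seeded at 1.0 × 10^4 cells/well and held 48 h, then exposed to a range of test compound concentrations for 24 h. MTT (5 mg/mL solution) added for 4 h, formazan dissolved in DMSO, absorbance 570 nm. Run in triplicate; IC50 calculated. 5-FU reference.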
In general terms: Tetrazolium assays rely on reduction of a dye to a coloured formazan, in cell work by metabolically active cells.

For test [2], the system named is HCT-116 cells. Briefly: MTT cytotoxicity assay, HCT-116. It counts as cell-based. As to conditions: Homo sapiens, HCT-116, 24 h, read-out: IC50 HCT-116. In short, it runs like this: as §1
The test system of test [3] is PC3 cells. Briefly: MTT cytotoxicity assay, PC3. Type of test: cell-based. The conditions noted are these: Homo sapiens, PC-3, 24 h, read-out: IC50 PC3. The essentials: as §1
Test [4] has as its system HepG2 cells. Briefly: MTT cytotoxicity assay, HepG2. Type of test: cell-based. The conditions noted are these: Homo sapiens, HepG2, 24 h, read-out: IC50 HePG2. The essentials: as §1
In test [5] the target is Pim-1 kinase (Homo sapiens, UniProt P11309). Briefly: Pim-1 kinase inhibition, luminescent ADP-Glo kinase assay. Type of test: biochemical.
Pim-1 kinase, sequence (P11309 whole entry): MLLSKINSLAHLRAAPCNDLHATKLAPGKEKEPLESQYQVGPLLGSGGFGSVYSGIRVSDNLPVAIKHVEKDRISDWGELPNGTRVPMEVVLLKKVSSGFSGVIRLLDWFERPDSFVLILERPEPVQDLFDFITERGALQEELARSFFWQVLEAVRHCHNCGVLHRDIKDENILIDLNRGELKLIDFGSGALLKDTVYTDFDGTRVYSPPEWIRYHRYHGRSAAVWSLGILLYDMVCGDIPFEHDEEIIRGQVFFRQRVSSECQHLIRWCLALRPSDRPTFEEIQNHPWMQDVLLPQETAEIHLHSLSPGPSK

SMILES strings stand for the structures.

As usually defined, the IC50 is the concentration that inhibits the measured activity by half. As to `N#Cc1c(-c2cc3ccccc3nc2Cl)cc(-c2ccccc2)[nH]c1=O` [3a, 4-(2-Chloroquinolin-3-yl)-2-oxo-6-phenyl-1,2-dihydropyridine-3-carbonitrile], the half-inhibitory concentration (IC50) stood at 60 ± 2.93 µM in test [1]; 49.9 ± 2.36 µM in test [2]; 26.9 ± 1.28 µM in test [3]; 11.6 ± 0.57 µM in test [4]; 0.9 ± 0.04 µM in test [5].
In the same order, the values of `N#Cc1c(-c2cc3ccccc3nc2Cl)cc(-c2cccc(N)c2)[nH]c1=O` [3b, 6-(3-Aminophenyl)-4-(2-chloroquinolin-3-yl)-2-oxo-1,2-dihydropyridine-3-carbonitrile] are 42.4 ± 2.13 µM, 30.9 ± 1.52 µM, 18.4 ± 0.89 µM, 12.4 ± 0.59 µM and 0.85 ± 0.04 µM.
In the same order, the values of `COc1ccc(-c2cc(-c3cc4ccccc4nc3Cl)c(C#N)c(=O)[nH]2)cc1` [3c, 4-(2-Chloroquinolin-3-yl)-6-(4-methoxyphenyl)-2-oxo-1,2-dihydropyridine-3-carbonitrile] are 25.4 ± 1.2 µM, 18.3 ± 0.89 µM, 25.8 ± 1.3 µM, 14.1 ± 0.68 µM and 0.79 ± 0.04 µM.
In the same order, the values of `N#Cc1c(-c2cc3ccccc3nc2Cl)cc(-c2ccc(Br)cc2)[nH]c1=O` [3d, 6-(4-Bromophenyl)-4-(2-chloroquinolin-3-yl)-2-oxo-1,2-dihydropyridine-3-carbonitrile] are 19.9 ± 0.96 µM, 20 ± 0.99 µM, 20.5 ± 0.97 µM, 16.2 ± 0.77 µM and 0.72 ± 0.03 µM.
With `N#Cc1c(-c2cc3ccccc3nc2Cl)cc(-c2ccc(Cl)cc2Cl)[nH]c1=O` [3e, 4-(2-Chloroquinolin-3-yl)-6-(2,4-dichlorophenyl)-2-oxo-1,2-dihydropyridine-3-carbonitrile], the IC50 in test [1] is 45.9 ± 2.18 µM; in test [2], 50.7 ± 2.5 µM; in test [3], 25.9 ± 1.25 µM; in test [4], 11.6 ± 0.57 µM; in test [5], 2.31 ± 0.11 µM.
Consider `N#Cc1c(-c2cc3ccccc3nc2Cl)cc(-c2ccccc2)nc1Cl` [4a, 2-Chloro-4-(2-chloroquinolin-3-yl)-6-phenylnicotinonitrile], for which the half-maximal inhibitory concentration (IC50) in test [1] was 75.7 ± 3.74 µM; in test [2] it was 50 ± 2.44 µM; in test [3] it was 35.3 ± 1.67 µM; in test [4], 10 ± 0.49 µM; in test [5] it was 1.24 ± 0.06 µM. Further, the “fold less potent than quercetagetin (Pim-1 inhibition)” value in test [5] is reported as “about 2 fold”.
For `N#Cc1c(-c2cc3ccccc3nc2Cl)cc(-c2cccc(N)c2)nc1Cl` [4b, 6-(3-Aminophenyl)-2-chloro-4-(2-chloroquinolin-3-yl) nicotinonitrile], the IC50 was determined as 19.2 ± 0.94 µM in test [1]; 20.2 ± 0.96 µM in test [2]; 15 ± 0.74 µM in test [3]; 12 ± 0.59 µM in test [4]; 0.63 ± 0.03 µM in test [5].
As to `COc1ccc(-c2cc(-c3cc4ccccc4nc3Cl)c(C#N)c(Cl)n2)cc1` [4c, 2-Chloro-4-(2-chloroquinolin-3-yl)-6-(4-methoxyphenyl) nicotinonitrile], the IC50 in test [1] came to 15.7 ± 0.78 µM; in test [2] it was 7.15 ± 0.35 µM; in test [3], 13.6 ± 0.67 µM; in test [4], 8.02 ± 0.38 µM; in test [5] it was 0.61 ± 0.03 µM.
Turning to `N#Cc1c(-c2cc3ccccc3nc2Cl)cc(-c2ccc(Br)cc2)nc1Cl` [4d, 6-(4-Bromophenyl)-2-chloro-4-(2-chloroquinolin-3-yl) nicotinonitrile], the IC50 in test [1] is 8.5 ± 0.42 µM; in test [2], 8.35 ± 0.42 µM; in test [3], 14.1 ± 0.7 µM; in test [4], 6.95 ± 0.34 µM; in test [5], 0.46 ± 0.02 µM. Also, the “times more potent than A (Pim-1 inhibition)” value in test [5] is reported as 2 times.
Take `N#Cc1c(-c2cc3ccccc3nc2Cl)cc(-c2ccc(Cl)cc2Cl)nc1Cl` [4e, 2-Chloro-4-(2-chloroquinolin-3-yl)-6-(2,4-dichlorophenyl) nicotinonitrile]: the 50% inhibitory concentration (IC50) in test [1] was found to be 55.5 ± 2.71 µM; in test [2], 65.1 ± 3.08 µM; in test [3], 35.1 ± 1.73 µM; in test [4] it was 11.5 ± 0.56 µM; in test [5], 1.42 ± 0.07 µM. For the same compound, the “fold less potent than quercetagetin (Pim-1 inhibition)” value in test [5] is approximately 2.5 fold.
With `O=c1[nH]cc(F)c(=O)[nH]1` [5-FU, 5-fluorouracil, reference compound], the IC50 in test [1] was found to be 7.75 ± 0.37 µM; in test [2], 8.01 ± 0.39 µM; in test [3], 10.3 ± 0.5 µM; in test [4] it was 9.42 ± 0.46 µM.
